Hits are enriched below; roughly 4.5% of the tested compounds scored in any of these assays.
OX1R antag-1 – human HCRTR1 antagonism. inhibition, % at 5 µM. actives 0.43% (n = 330,000). CHO/OX1R cells, Fluo-8 calcium fluorescence, orexin A;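 active = inhibition above its plate's threshold, mean inhibition of all tested compounds on the plate plus 3 SD, cut at about 37% in these data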
Target sequence (O43613 whole entry, looked up): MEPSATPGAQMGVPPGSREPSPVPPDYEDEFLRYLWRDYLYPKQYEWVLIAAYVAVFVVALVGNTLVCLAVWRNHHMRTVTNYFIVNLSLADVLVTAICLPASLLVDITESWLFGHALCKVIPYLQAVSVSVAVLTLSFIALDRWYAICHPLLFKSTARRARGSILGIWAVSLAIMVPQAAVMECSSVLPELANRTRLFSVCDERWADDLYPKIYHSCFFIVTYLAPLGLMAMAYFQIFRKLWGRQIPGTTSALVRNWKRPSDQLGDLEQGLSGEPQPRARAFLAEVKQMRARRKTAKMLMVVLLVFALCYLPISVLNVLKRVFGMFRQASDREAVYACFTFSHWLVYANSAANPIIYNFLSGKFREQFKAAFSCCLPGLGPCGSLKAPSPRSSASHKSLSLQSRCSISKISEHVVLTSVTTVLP
GPR7 antagonist – human neuropeptides B/W receptor 1 antagonism; P48145; GPR7-expressing cells, fluorescence antagonist assay; inhibition, % at 4.4 µM; actives 1.1% (n = 290,000); AID 1861; in the data active = inhibition above about 16%, passing the limit was not always enough;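 note: cells stimulated with the agonist NPW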
TAAR1 antagonist – antagonists of human TAAR1; Q96RJ0; CHO RD-HGA16 TAAR1, Fluo-8 calcium fluorescence, antagonist; inhibition, % at 3 µM; actives 1.5% (n = 360,000); AID 624466;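 active = inhibition above a per-plate cutoff, the mean inhibition of test compounds on that plate plus 3 SD, cut at about 49% in these data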
Target sequence (Q96RJ0 whole entry, looked up): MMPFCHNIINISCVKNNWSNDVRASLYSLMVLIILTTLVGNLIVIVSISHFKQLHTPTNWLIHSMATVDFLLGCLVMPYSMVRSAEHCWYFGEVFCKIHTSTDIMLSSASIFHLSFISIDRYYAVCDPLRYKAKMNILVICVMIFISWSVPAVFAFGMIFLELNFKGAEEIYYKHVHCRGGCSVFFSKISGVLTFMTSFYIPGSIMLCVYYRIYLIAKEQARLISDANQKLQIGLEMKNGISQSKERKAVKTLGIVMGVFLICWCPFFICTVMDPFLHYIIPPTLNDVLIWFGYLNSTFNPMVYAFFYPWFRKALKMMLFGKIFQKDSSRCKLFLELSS
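Assay system: RD-HGA16 CHO cells with stable hTAAR1 and Gα16 / Reagent: EC80 β-phenethylamine stimulus / Doses: 3 µM, single point / Timing: dye loading 75 min at 37 °C, then 30 min room temperature / Measured by: Fluo-8 intracellular calcium dye fluorescence, real-time kinetic reads / Controls: vehicle wells and EC80 agonist wells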
CHO parental Ca – counter-screen: ATP calcium response change in parental CHO cells. parental CHO-K1, ATP-induced calcium, Fluo-8 fluorescence. inhibition, % at 5.6 µM. actives 0.63% (n = 330,000). AID 463079;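 active = inhibition above that plate's mean sample inhibition plus 3 SD, cut at about 26% in these data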
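material = parental CHO cells | also added = ATP as calcium-mobilizing challenge | dosing = single point at 5.6 µM | detection = intracellular calcium via Fluo-8 no-wash fluorescent dye | read-out = % inhibition | benchmarks = low control ATP plus DMSO, high control DMSO only | repeats = one well per compound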
OX1R antag-2 – blocks the human orexin 1 receptor | O43613 | AID 485270 | inhibition, % at 6.6 µM | actives 1.8% (n = 330,000) | OX1R-expressing cells, FRET antagonist read-out; in the data active = inhibition mostly above about 38%, no sharp cut-off; inactive = mostly below about 40%
TAAR1 agonist – agonists of human TAAR1 | CHO RD-HGA16 TAAR1, Fluo-8 calcium fluorescence; vehicle wells 0%, saturating PEA agonist 100% | activation, % at 3 µM | actives 0.99% (n = 360,000) | Q96RJ0 | AID 624467;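 active = activation above the mean activation of all test compounds in the run plus 3 SD, cut at about 38% in these data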
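Benchmarks: low control DMSO, high control PEA (EC100); System: CHO RD-HGA16 cells carrying human TAAR1 plus Gα16; Detection: Fluo-8 fluorescence, 5 s baseline then 140 s kinetic read; Schedule: 17-24 h plating, Fluo-8 75 min 37 °C, 30 min RT; Read-out basis: % activation from peak over basal fluorescence ratio, DMSO-to-PEA scaled.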
OX1R HTRF conf – OX1R (human) antagonism, HTRF confirmed. OX1R-expressing cells, HTRF antagonist assay. AID 492964. actives 49% (n = 1,800). inhibition, % at 6.6 µM. shares compounds with OX1R antag-2; in the data active = inhibition above about 55%;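 note: CHO cells expressing OX1R stimulated with orexin A at about EC80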
CHO-K1 HTRF – signal in parental CHO-K1 cells, OX1R antagonist counter-screen | shares compounds with OX1R antag-2 | HTRF counterscreen | AID 493232 | actives 48% (n = 1,800) | inhibition, % at 6.6 µM; in the data active = inhibition above about 17%
Large screens that a line does not name were inactive (follow-up assays come after a bar, where shown).

CC(Sc1nnc(N)s1)C(=O)NC1CCCCC1C (stereo not drawn)	none (no result: GPR7 antagonist)
COc1cccc2c1Oc1ncccc1N(C(=O)CCC(=O)NCc1ccccc1)C2	none
CN(C)c1ccc(-c2nnc(-c3cccs3)o2)cc1	OX1R antag-2 83.6 | OX1R HTRF conf 87.9 | CHO-K1 HTRF inactive
COC(=O)c1c(NC(=O)c2ccco2)sc2c1C(C(=O)OC)CC2 (stereo not drawn)	OX1R antag-2 80.2 | OX1R HTRF conf 62.1 | CHO-K1 HTRF inactive
C/C(=C\C(=O)c1ccncc1)Nc1ccccc1O	OX1R antag-2 91 | OX1R HTRF conf inactive | CHO-K1 HTRF inactive
O=C(N/N=C/c1ccc(-c2ccccc2[N+](=O)[O-])o1)c1cccnc1	none
O=C(c1ccco1)N1CCN(Cc2nnc(-c3cccc(Cl)c3)o2)CC1	none
c1ccc(-c2nc3nc4ccccc4nc3n2Cc2ccco2)cc1	OX1R antag-2 107 | OX1R HTRF conf inactive | CHO-K1 HTRF 18
O=c1ccc(-c2ccc([N+](=O)[O-])cc2)nn1-c1ccccc1	none
N#C/C(=C\c1c(Oc2ccccc2F)nc2ccccn2c1=O)C(=O)NC1CCS(=O)(=O)C1 (stereo not drawn)	OX1R antag-2 89.1 | OX1R HTRF conf inactive | CHO-K1 HTRF 35.8
CN1C(=O)/C(=C2/C=Cc3ccccc3N2CCCS(=O)(=O)O)SC1=S	OX1R antag-2 100.0 | OX1R HTRF conf 58.8 | CHO-K1 HTRF 96.7
Cc1ccnc(NC(=O)c2ccc([N+](=O)[O-])o2)c1	OX1R antag-2 94.0 | OX1R HTRF conf inactive | CHO-K1 HTRF 68.2
Cc1cc(C)c2[nH]c3nc(SCC(=O)O)nnc3c2c1	OX1R antag-2 104 | OX1R HTRF conf inactive | CHO-K1 HTRF inactive
Cc1cnc([N+](=O)[O-])n1CCOC(=O)NC(=O)c1cccc(F)c1	OX1R antag-2 77.9 | OX1R HTRF conf 59.6 | CHO-K1 HTRF inactive
O=C(Cn1cnc2cc([N+](=O)[O-])ccc2c1=O)NCc1ccccc1	OX1R antag-2 95 | OX1R HTRF conf 55 | CHO-K1 HTRF 62
Cc1nnc(N/N=C/c2ccc([N+](=O)[O-])cc2)n1N	OX1R antag-2 127 | OX1R HTRF conf inactive | CHO-K1 HTRF 76
CC(=O)Nc1cccc(-c2nc3ccccc3[nH]2)c1	none
CCc1nn(CC(=O)NCCC2=CCCCC2)c(=O)c2cc3cc(F)ccc3n12	none
O=C(NCC1CCCO1)c1ccc2c(c1)S(=O)(=O)c1ccccc1C2=O (stereo not drawn)	OX1R antag-2 80.6 (no result: GPR7 antagonist) | OX1R HTRF conf 61.4 | CHO-K1 HTRF 62.5
CC(=O)Nc1c(C(=O)Nc2ccc3c(c2)OCO3)oc2ccccc12	none
O=[N+]([O-])c1ccc(-n2cnc3ccccc32)c([N+](=O)[O-])c1	OX1R antag-2 107.1 | OX1R HTRF conf inactive | CHO-K1 HTRF 44.6
CCCCOC(=O)C[N+](C)(C)CCOC1CC2CCC1(C)C2(C)C (stereo not drawn)	none
CC(C)N(C(=O)Cn1cnc2cc([N+](=O)[O-])ccc2c1=O)C(C)C	OX1R antag-2 141 (no result: TAAR1 antagonist, TAAR1 agonist) | OX1R HTRF conf inactive | CHO-K1 HTRF 93
COc1ccc(NC(=O)COC(=O)C2CC2)cc1S(=O)(=O)N1CCCCC1	none (no result: GPR7 antagonist)
C[C@@H]1CN([C@H](C)CO)C(=O)c2cc(NS(=O)(=O)c3ccccc3)ccc2O[C@@H](C)CCCCO[C@@H]1CN(C)Cc1ccc(Cl)c(Cl)c1	none (no result: OX1R antag-1, GPR7 antagonist, CHO parental Ca, OX1R antag-2)
O=C(COC(=O)c1c2c(nc3ccccc13)CCCCC2)c1ccc(Cl)s1	none
Clc1ccccc1Nc1nc(-c2cccnc2)cs1	OX1R antag-2 84.0 | OX1R HTRF conf 76.6 | CHO-K1 HTRF inactive
O=C1c2ccccc2S(=O)(=O)c2cc(C(=O)N3CCC(N4CCCC4)CC3)ccc21	OX1R antag-2 101.0 (no result: GPR7 antagonist) | OX1R HTRF conf inactive | CHO-K1 HTRF 87.6
Cc1cc(OC2CCCCC2)nc(NCc2ccccc2)n1	none
COC(=O)c1ccc(C2/C(=C(/O)c3ccc(OC)cc3)C(=O)C(=O)N2Cc2ccco2)cc1 (stereo not drawn)	none
O=C(COc1ccccc1C(=O)O)Nc1ccc(SC(F)F)cc1	none
Cc1ccc(NC(=O)c2ncn(CCCN(C)CCc3ccccn3)n2)cc1C	none (no result: OX1R antag-1, GPR7 antagonist, CHO parental Ca, OX1R antag-2)
COc1cccc(C(NC(C)=O)c2nc(-c3ccc(OC)nc3)cs2)c1 (stereo not drawn)	none (no result: OX1R antag-1, GPR7 antagonist, CHO parental Ca, OX1R antag-2)
O=[N+]([O-])c1ccc(-[n+]2nc(-c3ccccc3)nn2-c2ccccc2)cc1	OX1R antag-2 81.1 | OX1R HTRF conf inactive | CHO-K1 HTRF 78.8
CCC(C)NC(=O)CCn1ccc2cc(S(=O)(=O)N3CCCC3)ccc21 (stereo not drawn)	none
Cc1nnc(N/N=C\c2ccc(-c3cccc(C(=O)O)c3)o2)n1N	OX1R antag-2 115 | OX1R HTRF conf inactive | CHO-K1 HTRF 33
COc1ccc(N(CC(O)CN2CCOCC2)S(=O)(=O)c2ccc(C)cc2)cc1 (stereo not drawn)	none
CC(=O)c1sc(N/N=C/c2cccc(O)c2)nc1C	none
O=C(NCCO)c1ccc2c(c1)S(=O)(=O)c1ccccc1C2=O	OX1R antag-2 107.9 | OX1R HTRF conf 64.7 | CHO-K1 HTRF 67.2
CCOC(=O)CCCCCC(=O)Nc1ccc2c(c1)C(=O)N([C@H](C)CO)C[C@@H](C)[C@@H](CN(C)S(=O)(=O)c1ccc(C)cc1)OCCCC[C@H](C)O2	none (no result: OX1R antag-1, GPR7 antagonist, CHO parental Ca, OX1R antag-2)
O=C(NCC1CCCO1)c1ccc(NS(=O)(=O)c2cccc([N+](=O)[O-])c2)cc1 (stereo not drawn)	none
C[C@H](NC(=O)OCc1ccccc1)C(=O)N[C@@H](Cc1c[nH]c2ccccc12)C(=O)O	none (no result: GPR7 antagonist)
Fc1ccc(CSc2nnc(-c3ccccn3)o2)cc1	none (no result: OX1R antag-1, CHO parental Ca, OX1R antag-2)
CC(=O)N1CCN(S(=O)(=O)c2cccc(C(=O)N(C)Cc3ccc(C)o3)c2)CC1	none (no result: OX1R antag-1, GPR7 antagonist, CHO parental Ca, OX1R antag-2)
CCN1CCN(CCC2Oc3cc([N+](=O)[O-])ccc3NC2=O)CC1 (stereo not drawn)	OX1R antag-2 78 | OX1R HTRF conf inactive | CHO-K1 HTRF 25
NS(=O)(=O)c1ccc(Nc2ccc3nonc3c2[N+](=O)[O-])cc1	OX1R antag-2 90 | OX1R HTRF conf 63 | CHO-K1 HTRF 110
O=C(O)c1ccc(Nc2cc(Cl)c3nonc3c2[N+](=O)[O-])cc1	OX1R antag-2 96 | OX1R HTRF conf 62 | CHO-K1 HTRF 98
O=S(=O)(c1cccc2nsnc12)N1CCN(c2ncccn2)CC1	OX1R antag-2 84.4 | OX1R HTRF conf inactive | CHO-K1 HTRF 20.3

Screening results from PubChem BioAssay.
